From ChEMBL document CHEMBL1806454, “8-Aryl- and alkyloxycaffeine analogues as inhibitors of monoamine oxidase” (Eur J Med Chem, 2011)
pIC50, pKi: −log10 of the molar value.

Assays:
[1] = biological target: T1, Amine oxidase [flavin-containing] A (Homo sapiens, UniProt P21397); assay: Inhibition of recombinant human MAOA expressed in baculovirus infected insect cell microsomes using kynuramine as substrate assessed as formation of 4-hydroxyquinoline after 20 mins by fluorescence spectrophotometry; design: species or system Microsome
T1 sequence (P21397 whole entry): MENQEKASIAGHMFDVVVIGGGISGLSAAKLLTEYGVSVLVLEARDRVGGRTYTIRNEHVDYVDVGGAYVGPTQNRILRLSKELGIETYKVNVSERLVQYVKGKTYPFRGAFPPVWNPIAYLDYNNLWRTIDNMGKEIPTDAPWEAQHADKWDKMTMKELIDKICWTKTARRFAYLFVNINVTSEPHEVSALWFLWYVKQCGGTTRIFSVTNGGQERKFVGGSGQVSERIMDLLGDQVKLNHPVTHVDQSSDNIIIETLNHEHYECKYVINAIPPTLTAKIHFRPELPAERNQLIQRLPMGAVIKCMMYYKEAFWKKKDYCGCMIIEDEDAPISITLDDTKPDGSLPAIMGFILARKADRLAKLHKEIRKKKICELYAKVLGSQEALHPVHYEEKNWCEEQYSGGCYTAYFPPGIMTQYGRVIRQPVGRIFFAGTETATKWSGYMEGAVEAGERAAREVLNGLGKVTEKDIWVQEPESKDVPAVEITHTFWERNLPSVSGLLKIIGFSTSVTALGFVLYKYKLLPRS

Homo sapiens = species: Homo sapiens; assay: Selectivity index, ratio of Ki for recombinant human MAOB to Ki for recombinant human MAOA
Procedure, shortened: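 Recombinant human MAO-A and MAO-B in insect-cell microsomes (0.0075 mg/mL), kynuramine 45 µM (A) or 30 µM (B), inhibitor 0–100 µM, 9 concentrations, DMSO 4% final, K-phosphate 100 mM pH 7.4 isotonic with KCl, 37 °C 20 min. NaOH stop, 4-hydroxyquinoline fluorescence (ex 310/em 400 nm). Duplicate IC50 fits converted to Ki; SI = Ki(MAO-B)/Ki(MAO-A).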

[2] = biological target: T2, Amine oxidase [flavin-containing] B (Homo sapiens, UniProt P27338); assay: Inhibition of recombinant human MAOB expressed in baculovirus infected insect cell microsomes using kynuramine as substrate assessed as formation of 4-hydroxyquinoline after 20 mins by fluorescence spectrophotometry; design: species or system Microsome
T2 sequence (P27338 whole entry): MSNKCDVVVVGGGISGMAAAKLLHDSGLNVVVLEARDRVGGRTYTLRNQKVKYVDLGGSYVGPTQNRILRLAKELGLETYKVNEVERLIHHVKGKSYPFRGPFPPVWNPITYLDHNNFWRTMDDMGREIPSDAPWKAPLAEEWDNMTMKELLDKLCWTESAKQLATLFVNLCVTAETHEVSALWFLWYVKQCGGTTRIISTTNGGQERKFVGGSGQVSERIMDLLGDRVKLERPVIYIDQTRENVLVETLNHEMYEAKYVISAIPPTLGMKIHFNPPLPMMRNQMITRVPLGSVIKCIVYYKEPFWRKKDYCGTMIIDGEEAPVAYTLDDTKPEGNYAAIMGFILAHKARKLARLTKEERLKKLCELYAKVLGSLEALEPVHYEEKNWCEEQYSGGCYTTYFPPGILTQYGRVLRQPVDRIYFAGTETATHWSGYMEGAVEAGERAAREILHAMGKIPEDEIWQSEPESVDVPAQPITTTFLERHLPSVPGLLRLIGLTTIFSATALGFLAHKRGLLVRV

[3] = biological target: T2, Amine oxidase [flavin-containing] B; assay: Competitive inhibition of human recombinant MAOB expressed in baculovirus infected insect cell microsomes using kynuramine as substrate assessed as 4-hydroxyquinoline formation per min per mg protein by Lineweaver-Burk plot analysis; design: species or system Microsome
[4] = biological target: T1, Amine oxidase [flavin-containing] A; assay: Competitive inhibition of human recombinant MAOA expressed in baculovirus infected insect cell microsomes using kynuramine as substrate assessed as 4-hydroxyquinoline formation per min per mg protein by Lineweaver-Burk plot analysis; design: species or system Microsome
[5] = biological target: T2, Amine oxidase [flavin-containing] B; assay: Ratio of 8-benzyloxycaffeine IC50 to compound IC50 for recombinant human MAOB expressed in baculovirus infected insect cell microsomes; design: species or system Microsome

pIC50 [1]	pKi [1]	Ratio Ki (Homo sapiens)	pIC50 [2]	pKi [2]	pKi [3]	pKi [4]	Structure (SMILES)	Ratio IC50 [5]
4.82	5.27	0.053	6.42	6.55	–	–	CC(C)CCCCOc1nc2c(c(=O)n(C)c(=O)n2C)n1C	–
5.78	6.24	0.207	6.78	6.92	7.06	5.93	Cn1c(=O)c2c(nc(OCCOc3ccc(Br)cc3)n2C)n(C)c1=O	–
4.86	5.32	0.45	5.52	5.66	–	–	Cn1c(=O)c2c(nc(OCC3CC=CCC3)n2C)n(C)c1=O (stereo not given)	–
4.56	5.02	1.08	4.85	4.99	–	–	CC(C)CCOc1nc2c(c(=O)n(C)c(=O)n2C)n1C	–
4.12	4.58	0.3	4.97	5.11	–	–	Cn1c(=O)c2c(nc(Oc3ccccc3)n2C)n(C)c1=O	–
4.73	5.19	0.16	5.86	6.00	–	–	Cn1c(=O)c2c(nc(OCC3CCCCC3)n2C)n(C)c1=O	–
4.64	5.10	1.46	4.80	4.93	–	–	Cn1c(=O)c2c(nc(OCC3CCCC3)n2C)n(C)c1=O	–
4.16	4.61	0.019	6.21	6.35	–	–	Cn1c(=O)c2c(nc(OCCCc3ccccc3)n2C)n(C)c1=O	–
5.87	6.33	0.1	7.19	7.32	–	–	Cn1c(=O)c2c(nc(OCc3ccc(Cl)cc3)n2C)n(C)c1=O	27
4.80	5.25	0.39	5.53	5.67	–	–	Cn1c(=O)c2c(nc(OCCc3ccccc3)n2C)n(C)c1=O	–
4.69	4.11	0.0036	6.42	6.55	–	–	Cn1c(=O)c2c(nc(OCCOc3ccccc3)n2C)n(C)c1=O	–
5.88	6.34	0.099	7.21	7.35	–	–	Cn1c(=O)c2c(nc(OCc3ccc(Br)cc3)n2C)n(C)c1=O	27
3.78	4.23	0.047	5.42	5.56	–	–	Cn1c(=O)c2c(nc(OCCOCc3ccccc3)n2C)n(C)c1=O	–
–	6.19	–	–	–	–	–	Cn1c(=O)c2c(nc(OCCOc3ccc(Cl)cc3)n2C)n(C)c1=O	–
